This is an account of results in ChEMBL document CHEMBL1649505, “Activity of telavancin against Staphylococcus aureus strains with various vancomycin susceptibilities in an in vitro pharmacokinetic/pharmacodynamic model with simulated endocardial vegetations” (Antimicrob Agents Chemother, 2009).

Converted amounts (≈) assume the structure as drawn. The source made the active and inactive calls. The calls are words filed in the database; no cut-off is given here.

Data set [1] has as its system Staphylococcus aureus. Briefly: Antimicrobial activity against heteroresistant glycopeptide-intermediate Staphylococcus aureus 1629 by broth microdilution method. Type of data set: functional. In outline:
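MICs determined by broth microdilution at ~5.5 log10 CFU/ml following CLSI guidelines.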
On the technique in general: Broth dilution looks for growth in wells or tubes with falling amounts of substance.

In data set [2] the test system is Staphylococcus aureus. The data set is described as follows: Antimicrobial activity against glycopeptide-intermediate Staphylococcus aureus NJ992 by broth microdilution method.
Data set [3] has as its system Staphylococcus aureus. Briefly: microbe, parasite or virus in culture. As to conditions: 494.
For data set [4], the system named is Staphylococcus aureus. The data set is described as follows: microbe, parasite or virus in culture. As to conditions: 1199.
Data set [5] can be described thus: Cmax in in vitro pharmacokinetic/pharmacodynamic model at 300 mg for every 8 hrs.
Data set [6] can be described thus: AUC (0 to 24 hrs) in in vitro pharmacokinetic/pharmacodynamic model at 300 mg for every 8 hrs.
Data set [7] in a line: AUC (0 to 24 hrs) in in vitro pharmacokinetic/pharmacodynamic model at 10 mg/kg for every 12 hrs. The arrangement: time < 24 hr, dose 10 mg/kg. The note with it: in the assay text read “every 24 hrs” for “every 12 hrs”. Type of data set: ADME, organism-based. In outline: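 Central compartment (250 ml glass in vitro PK/PD model holding simulated endocardial vegetations) sampled via injection port at 1, 4, 8, 24, 32, 48, 72 and 96 h. Drug levels measured by agar-well bioassay with Micrococcus luteus ATCC 9341 (zone sizes after 18–24 h at 35°C). Peak, half-life and AUC derived by trapezoidal method. Models run in duplicate; mean ± SD.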

For data set [8], the system named is Staphylococcus aureus. Briefly: Antibacterial activity against methicillin-susceptible Staphylococcus aureus 1199 assessed as bacterial load per gram in in vitro pharmacokinetic/pharmacodynamic model at 10 mg/kg administered daily after 96 hrs. In kind it is functional. In outline:
(§1)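 250-ml in vitro PK/PD model holding simulated endocardial vegetations, inoculum ~9 log10 CFU/g. Regimens simulated over 96 h: telavancin 10 mg/kg daily (peak 87.5 μg/ml, t½ 8 h) or vancomycin 1 g every 12 h (trough 10 μg/ml, t½ 6 h). Two SEVs per model removed at 0–96 h, homogenized, diluted and plated on TSA at 35°C for 18–24 h. Detection limit 2 log10 CFU/g; models in duplicate.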

The test system of data set [9] is Staphylococcus aureus. The data set is described as follows: Antibacterial activity against heteroresistant glycopeptide-intermediate Staphylococcus aureus 1629 assessed as bacterial load per gram in in vitro pharmacokinetic/pharmacodynamic model at 10 mg/kg administered daily after 96 hrs. In kind it is functional. In outline:
as §1

Data set [10] relates to Staphylococcus aureus. Briefly: Antibacterial activity against glycopeptide-intermediate Staphylococcus aureus NJ992 assessed as bacterial load per gram in in vitro pharmacokinetic/pharmacodynamic model at 10 mg/kg administered daily after 96 hrs. In kind it is functional.
Data set [11] has as its system Staphylococcus aureus. Briefly: Antibacterial activity against heteroresistant glycopeptide-intermediate Staphylococcus aureus 1629 assessed as decrease in bacterial load in in vitro pharmacokinetic/pharmacodynamic model at 10 mg/kg administered daily after 64 hrs. Type of data set: functional, organism-based. The arrangement: dose 10 mg/kg. In outline: as §1
Data set [12] has as its system Staphylococcus aureus. The data set is described as follows: Antibacterial activity against glycopeptide-intermediate Staphylococcus aureus NJ992 assessed as decrease in bacterial load in in vitro pharmacokinetic/pharmacodynamic model at 10 mg/kg administered daily after 62 hrs. In kind it is functional, organism-based. More on the design: dose 10 mg/kg. In outline: as §1

Data set [13] relates to Staphylococcus aureus. The data set is described as follows: Antibacterial activity against methicillin-resistant Staphylococcus aureus 494 assessed as decrease in bacterial load in in vitro pharmacokinetic/pharmacodynamic model at 1 g for every 12 hrs administered daily after 96 hrs. Type of data set: functional, organism-based. In outline: as §1
Data set [14] relates to Staphylococcus aureus. The data set is described as follows: Antibacterial activity against methicillin-susceptible Staphylococcus aureus 1199 assessed as decrease in bacterial load in in vitro pharmacokinetic/pharmacodynamic model at 1 g for every 12 hrs administered daily after 96 hrs. In kind it is functional, organism-based. In outline: as §1
Data set [15] has as its system Staphylococcus aureus. Briefly: Antibacterial activity against heteroresistant glycopeptide-intermediate Staphylococcus aureus 1629 assessed as decrease in bacterial load in in vitro pharmacokinetic/pharmacodynamic model at 1 g for every 12 hrs administered daily after 96 hrs. In kind it is functional, organism-based. In outline: as §1
Data set [16] concerns Staphylococcus aureus. The data set is described as follows: Antibacterial activity against glycopeptide-intermediate Staphylococcus aureus NJ992 assessed as decrease in bacterial load in in vitro pharmacokinetic/pharmacodynamic model at 1 g for every 12 hrs administered daily after 96 hrs. Type of data set: functional, organism-based. In outline: as §1
The nature of data set [17]: Cmax in in vitro pharmacokinetic/pharmacodynamic model at 1 g for every 12 hrs. Type of data set: ADME. More on the design: dose 1 g. In outline: (§2)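 Drugs given as boluses into the central compartment of a 250-ml glass in vitro PK/PD model over 96 h. Samples taken via the injection port at 1, 4, 8, 24, 32, 48, 72 and 96 h. […] Half-life, peak and AUC derived by the trapezoidal method. Models run in duplicate; mean ± SD.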

A short description of data set [18]: Half life in in vitro pharmacokinetic/pharmacodynamic model at 1 g for every 12 hrs. In kind it is ADME. The gist of the method: as §2
A short description of data set [19]: AUC (0 to 24 hrs) in in vitro pharmacokinetic/pharmacodynamic model at 1 g for every 12 hrs. Type of data set: ADME. More on the design: dose 1 g, time < 24 hr. The gist of the method:
as §2

The nature of data set [20]: Cmax in in vitro pharmacokinetic/pharmacodynamic model at 5 mg/kg for every 24 hrs. In kind it is ADME, organism-based. The arrangement: dose 5 mg/kg. The gist of the method: as §2
Data set [21] is described as follows: Half life in in vitro pharmacokinetic/pharmacodynamic model at 5 mg/kg for every 24 hrs. More on the design: dose 5 mg/kg. In kind it is ADME, organism-based. In outline: as §2
A short description of data set [22]: AUC (0 to 24 hrs) in in vitro pharmacokinetic/pharmacodynamic model at 5 mg/kg for every 24 hrs. Type of data set: ADME, organism-based. More on the design: time < 24 hr, dose 5 mg/kg. The gist of the method:
as §2

As a reminder, the Cmax is the peak of the concentration-time curve. The AUC is the area under the concentration-time curve, a measure of exposure. On to `CO[C@H]1/C=C/O[C@@]2(C)Oc3c(C)c(O)c4c(O)c(c(/C=N/N5CCN(C)CC5)c(O)c4c3C2=O)NC(=O)/C(C)=C\C=C\[C@H](C)[C@H](O)[C@@H](C)[C@@H](O)[C@@H](C)[C@H](OC(C)=O)[C@@H]1C` [RIFAMPIN], for which the MIC came to 0.004 µg/mL (≈ 0.00486 µM) against Staphylococcus aureus [1], 2050 µg/mL (≈ 2490 µM) in the data set on Staphylococcus aureus [2], 0.004 µg/mL (≈ 0.00486 µM) against Staphylococcus aureus [3] and 0.004 µg/mL (≈ 0.00486 µM) against Staphylococcus aureus [4]. Further, the Cmax in data set [5] came out at 4900 ng/mL. This compound also came in with an AUC at 24 h in data set [6] of 64.4 µg·h/mL.

The compound `CCCCCCCCCCNCCN[C@@]1(C)C[C@H](O[C@H]2[C@H](Oc3c4cc5cc3Oc3ccc(cc3Cl)[C@@H](O)[C@@H](NC(=O)[C@@H](CC(C)C)NC)C(=O)N[C@@H](CC(N)=O)C(=O)N[C@H]5C(=O)N[C@H]3C(=O)N[C@H](C(=O)N[C@H](C(=O)O)c5cc(O)c(CNCP(=O)(O)O)c(O)c5-c5cc3ccc5O)[C@H](O)c3ccc(c(Cl)c3)O4)O[C@H](CO)[C@@H](O)[C@@H]2O)O[C@@H](C)[C@H]1O` [TELAVANCIN] yielded an AUC at 24 h in data set [7] of 969 µg·h/mL. Also, the CFU/g was determined as 2.8 in the data set on Staphylococcus aureus [8], 4.2 log10 CFU/g with Staphylococcus aureus [9] and 4.1 log10 CFU/g with Staphylococcus aureus [10]. Moreover, the result with Staphylococcus aureus [11] and with Staphylococcus aureus [12] was Active. Besides, the result in the data set with Staphylococcus aureus [13], in the data set with Staphylococcus aureus [14], in the data set with Staphylococcus aureus [15] and in the data set on Staphylococcus aureus [16] was inactive. For the same compound, the MIC with Staphylococcus aureus [1] amounted to 0.125 µg/mL (≈ 0.0712 µM); against Staphylococcus aureus [2], 0.5 µg/mL (≈ 0.285 µM); in the data set with Staphylococcus aureus [3], 0.125 µg/mL (≈ 0.0712 µM); against Staphylococcus aureus [4], 0.25 µg/mL (≈ 0.142 µM).

Broadly, the half-life is the time in which the quantity being followed falls by half. A lower half-life goes with fast loss. On to `CN[C@H](CC(C)C)C(=O)N[C@H]1C(=O)N[C@@H](CC(N)=O)C(=O)N[C@H]2C(=O)N[C@H]3C(=O)N[C@H](C(=O)N[C@H](C(=O)O)c4cc(O)cc(O)c4-c4cc3ccc4O)[C@H](O)c3ccc(c(Cl)c3)Oc3cc2cc(c3O[C@@H]2O[C@H](CO)[C@@H](O)[C@H](O)[C@H]2O[C@H]2C[C@](C)(N)[C@H](O)[C@H](C)O2)Oc2ccc(cc2Cl)[C@H]1O` [VANCOMYCIN], for which, in data set [17], the peak level (Cmax) was 37000 ng/mL. This compound had a half-life in data set [18] of 6.2 h. This compound displayed an AUC at 24 h in [19] of 391 µg·h/mL. The MIC in the data set on Staphylococcus aureus [2] worked out at 8 µg/mL (≈ 5.52 µM).

GENTAMICIN [listing 1 of 2 here] gave a Cmax in [20] of 15800 ng/mL. This compound also came in with a t1/2 in data set [21] of 3.4 h. The same compound came in with an AUC in data set [22] of 63.1 µg·h/mL.

The compound GENTAMICIN [listing 2 of 2 here] had an MIC in the data set with Staphylococcus aureus [1] of 0.25 µg/mL.
